Screening results from PubChem.
Beta cell apopt: beta cell apoptosis inhibition; INS-1E cytokine-induced death, ATP luminescence, 48 h; percent of positive-control rescue, neutral wells zero; protection from apoptosis, % (test concentration not listed); 0.8% of 300,000 active; AID 435005;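 active = Every replicate reaches about 75%, or at least half do and their mean reaches it too, limit read from the data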;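 note: 0% = cytokine-treated negative control wells and 100% = positive control rescue; higher means more ATP so stronger rescue from cytokine killing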
T cruzi inh: T. cruzi replication inhibition; T. cruzi beta-gal in NIH3T3, luminescence, 90 h; inhibition, % (test concentration not listed); 1.4% of 300,000 active;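 active = mean inhibition across valid replicates above about 55%, limit read from the data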;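 note: signal also drops with host cell toxicity which is not excluded here; 0% = plate median of DMSO wells and 100% = zero luminescence signal; higher percent means less beta-gal luminescence so fewer parasites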
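System: Mouse NIH/3T3 fibroblasts infected with β-gal-expressing T. cruzi Tulahuen C4 | Quantity: NIH/3T3 cells, 5,000 per well | Reagent: 5000 reporter trypomastigotes per well | Dosing: Compound pinned at 50 nL/well, DMSO | Schedule: 3 h host attachment, then at least 90 h co-culture | Detection: GalScreen luminescence, 60 min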
SKKanGAS inh: inhibitors of SKKanGAS S. pyogenes growth in kanamycin (SK-promoter or general growth effect); BacTiter-Glo, 6 h; inhibition, % at 7.5 µM; AID 1662; 1.3% of 300,000 active;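 active = mean replicate score, as percent of positive control median, at least 50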;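 note: strain carries kanamycin resistance gene driven by streptokinase promoter and grows in 40 µg/ml kanamycin; loss of luminescence reflects streptokinase promoter inhibition or plain growth inhibition; 0% = median of DMSO wells and 100% = positive control at its reference dose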
Lmaj promast: inhibitors of Leishmania major promastigote growth; inhibition, % at 10 µM; Leishmania major promastigotes, resazurin fluorescence viability; 9% of 200,000 active; AID 1063; in the data active = inhibition above about 50%;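 note: promastigotes grown with compound for 44 hours at 28 °C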
CSC inhib: blocks cancer stem cells. inhibition, % at 7.5 µM. 1.1% of 300,000 active. AID 2717. cancer stem cell-like cells viability, luminescence; in the data active = inhibition above about 75%; tested in HMLE shEcad cells
Mdm2-MdmX inh: human Mdm2/MdmX binding inhibition; SaOS-2 split-luciferase Mdm2/MdmX complementation, luminescence; 3% of 330,000 active; AID 485346; inhibition, % at 8 µM; O15151+Q00987;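 active = inhibition of at least 50% at 8 µM in the primary screen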
Active calls of the source: *. The list is not random: actives were taken first. Their share in the collection is about 9.4%.

Screening COC(=O)CN(C#N)c1nc(NC(C)C)nc(NC(C)C)n1 returned Beta cell apopt -3, T cruzi inh 6, SKKanGAS inh 5, Lmaj promast 0 and Mdm2-MdmX inh 13.
For CC(C)NC(=O)c1ccccc1NC(=O)C1COc2ccccc2O1 (stereo not given) the results were Beta cell apopt -3, T cruzi inh 6, SKKanGAS inh 6, Lmaj promast 55*, CSC inhib 7 and Mdm2-MdmX inh 26.
COc1ccc(CC(=O)NC2CC(C)(C)NC(C)(C)C2)cc1OC was read as T cruzi inh -6, SKKanGAS inh 0, CSC inhib -5 and Mdm2-MdmX inh 0.
Cc1ccc(N(CC(=O)NCc2ccc(F)cc2)S(=O)(=O)c2cccs2)cc1 was read as Beta cell apopt 6, T cruzi inh 14, SKKanGAS inh -7, Lmaj promast 91*, CSC inhib -6 and Mdm2-MdmX inh 13.
`COc1ccc(-c2csc(C3=C(O)CN(Cc4ccc(Cl)cc4)C3=N)n2)cc1OC` gave Beta cell apopt 5, T cruzi inh 11, SKKanGAS inh 20, Lmaj promast 58*, CSC inhib 11 and Mdm2-MdmX inh 10.
COc1cc2oc3ccc(C#Cc4ccccn4)cc3c(=O)c2cc1OC was read as T cruzi inh 59*, SKKanGAS inh 9, CSC inhib 7 and Mdm2-MdmX inh 9.
For CC(=O)Oc1ccc(Cl)cc1/C=C/c1ccc2ccccc2n1 the results were Beta cell apopt 7, T cruzi inh -4, SKKanGAS inh -7, Lmaj promast 55*, CSC inhib 49 and Mdm2-MdmX inh 3.
`CCOc1ccc(CN2CCCC(CNC(=O)c3ccc(F)cc3)C2)cc1CO` (stereo not given) gave Beta cell apopt -17, T cruzi inh 62*, SKKanGAS inh -3, Lmaj promast -1, CSC inhib 3 and Mdm2-MdmX inh -15.
For Cc1ccc(C(=O)OC2OC(=O)C(Cl)=C2N2CCOCC2)cc1 (stereo not given) the results were Beta cell apopt -4, T cruzi inh -7, SKKanGAS inh 75*, Lmaj promast -5, CSC inhib 0 and Mdm2-MdmX inh -5.
`CCOc1c2ccc(C(=O)NCc3ccccc3OC)cc2nn1CC` gave Beta cell apopt -8, T cruzi inh -3, SKKanGAS inh -4, Lmaj promast -3, CSC inhib -7 and Mdm2-MdmX inh 10.
For c1ccc(-c2nc3cccnc3nc2-c2ccccc2)cc1 the results were T cruzi inh -2, SKKanGAS inh -1, CSC inhib -19 and Mdm2-MdmX inh 10.
`O=C(COc1ccc(Br)cc1)N1CCOCC1` gave Beta cell apopt -9, T cruzi inh 6, SKKanGAS inh 2, Lmaj promast -5, CSC inhib -13 and Mdm2-MdmX inh 13.
`O=C(NCC(c1cccnc1)N1CCN(c2ccccc2F)CC1)OCc1ccccc1` (stereo not given) gave Beta cell apopt 4, T cruzi inh 56*, SKKanGAS inh -6, Lmaj promast 96*, CSC inhib 20 and Mdm2-MdmX inh -10.
Screening CCOc1ccc(CCNC(=O)CSC(=S)N2CCCC2)cc1OCC returned Beta cell apopt -2, T cruzi inh 8, SKKanGAS inh -4 and Mdm2-MdmX inh 23.
`CSC1=C(C#N)C(c2ccncc2)C(C(=O)Nc2ccccc2)=C(C)N1` (stereo not given) gave Beta cell apopt -3, T cruzi inh -1, SKKanGAS inh 1, Lmaj promast 15, CSC inhib -4 and Mdm2-MdmX inh 8.
`Cc1cc(C)cc(Oc2cc(NC(=O)c3cn(C)nc3C)cc([N+](=O)[O-])c2)c1` gave Beta cell apopt 104*, T cruzi inh 41, SKKanGAS inh 2, Lmaj promast -7 and Mdm2-MdmX inh 29.
For CSCCC(NC(=O)COc1ccccc1)C(=O)N1CC(C)CC(C)C1 (stereo not given) the results were Beta cell apopt 0 and Mdm2-MdmX inh 22.
COc1ccc(C(C(=O)NC(C)(C)C)N(Cc2ccco2)C(=O)CCC(=O)Nc2ccccn2)cc1 (stereo not given) was read as Beta cell apopt 1, T cruzi inh -10, SKKanGAS inh 15, CSC inhib -20 and Mdm2-MdmX inh -10.
Screening COc1ccccc1C(=O)O/N=C(\N)c1ccc(Cl)cc1 returned Beta cell apopt -4, T cruzi inh 3, SKKanGAS inh -4, Lmaj promast 7, CSC inhib -7 and Mdm2-MdmX inh -18.
For CCc1cccc(C)c1NC(=O)CSc1nnc(C)o1 the results were T cruzi inh 1, SKKanGAS inh 0, CSC inhib -1 and Mdm2-MdmX inh -12.
`CN1c2ccccc2N(C)C1c1c(O)ccc2ccccc12` gave Beta cell apopt 3, T cruzi inh -7, SKKanGAS inh 3, Lmaj promast 4, CSC inhib -3 and Mdm2-MdmX inh 3.
For Cc1cc(C(=O)N/N=C/c2c(C)nn(-c3ccccc3)c2C)n[nH]1 the results were Beta cell apopt -5, T cruzi inh -33, SKKanGAS inh -3, CSC inhib 3 and Mdm2-MdmX inh 25.
For CCCCNC(=O)CSc1nc2ccsc2c(=O)n1C1CCN(C(=O)OCC)CC1 the results were Beta cell apopt -2, T cruzi inh 9, SKKanGAS inh -4, Lmaj promast 87*, CSC inhib -2 and Mdm2-MdmX inh 25.
For CSc1ccc(Cl)c(C(=O)N2CCN(c3ncccn3)CC2)c1 the results were Beta cell apopt -4 and Mdm2-MdmX inh 0.
`Cc1ccc(S(=O)(=O)c2nnn3c2nc(N2CCCCC2)c2ccccc23)cc1` gave Beta cell apopt -7, T cruzi inh 61*, SKKanGAS inh 15, Lmaj promast 62*, CSC inhib -6 and Mdm2-MdmX inh 27.
CC(C)(C)n1nnnc1C(c1cccnc1)N(Cc1ccccc1)Cc1ccco1 (stereo not given) was read as Beta cell apopt -3, T cruzi inh 14, SKKanGAS inh 2, Lmaj promast 85*, CSC inhib 7 and Mdm2-MdmX inh -3.
`Cn1c(N)nc2nc(CCc3ccccc3)c(=O)[nH]c2c1=O` gave Beta cell apopt -1, T cruzi inh 3, SKKanGAS inh 12, CSC inhib 6 and Mdm2-MdmX inh 19.
For C=CCC(C(=O)OC)(C(=O)OC)c1ccc([N+](=O)[O-])cc1[N+](=O)[O-] the results were Beta cell apopt -3, T cruzi inh 59*, SKKanGAS inh 4, Lmaj promast 10, CSC inhib -11 and Mdm2-MdmX inh 6.
Screening CCNc1ccc(C(=O)OCC(=O)c2cc(C)n(Cc3ccc4c(c3)OCO4)c2C)cc1[N+](=O)[O-] returned Beta cell apopt 7, T cruzi inh 14, SKKanGAS inh -3, Lmaj promast 67*, CSC inhib 4 and Mdm2-MdmX inh 20.
`CCOc1ccccc1NC(=O)COc1cccnc1[N+](=O)[O-]` gave Beta cell apopt -1 and Mdm2-MdmX inh 22.
For Clc1ccc(OCCN2CCOCC2)cc1Cl the results were Beta cell apopt 1, T cruzi inh -17, SKKanGAS inh 5, Lmaj promast 86*, CSC inhib -8 and Mdm2-MdmX inh 5.
